Data set [1] deals with Replicase polyprotein 1ab (Severe acute respiratory syndrome coronavirus 2, UniProt P0DTD1). The data set is described as follows: Inhibition of recombinant SARS-CoV-2 3CLpro using Dacyl-KTSAVLQSGFRKME-Edans as substrate preincubated for 10 mins followed by substrate addition measured for 5 mins by FRET assay.
Data set [2] can be described thus: AUC (0 to t) in ICR mouse at 20 mg/kg, po measured for 24 hrs by LC-MS/MS analysis. Format: ADME, organism-based. The conditions noted are these: in vivo. Summed up: (§1)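 ICR mice, three per group, randomly assigned, received a single 20 mg/kg oral dose, with a parallel 10 mg/kg IV group for bioavailability. Blood was sampled at 0.25, 0.5, 1, 2, 4, 6, 8 and 24 h. Plasma was protein-precipitated with MeOH plus internal standard and quantified by LC-MS/MS. Parameters came from non-compartmental analysis.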

Data set [3] is described as follows: Half life in ICR mouse at 20 mg/kg, po measured for 24 hrs by LC-MS/MS analysis. In kind it is ADME, organism-based. As to conditions: in vivo. A digest of the protocol:
as §1

The nature of data set [4]: Half life in ICR mouse at 10 mg/kg, iv measured for 24 hrs by LC-MS/MS analysis. In kind it is ADME, organism-based. The conditions noted are these: in vivo. A digest of the protocol:
(§2)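 Male/female unspecified ICR mice, three per group, randomly assigned, given a single intravenous dose of 10 mg/kg. Whole blood was drawn at 0.083, 0.25, 0.5, 1, 2, 4, 8 and 24 h. Plasma (20 μL) was precipitated with MeOH containing internal standard, then analysed by LC-MS/MS. Parameters came from non-compartmental analysis.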

Data set [5] can be described thus: Cmax in ICR mouse at 20 mg/kg, po measured for 24 hrs by LC-MS/MS analysis. In kind it is ADME, organism-based. As to conditions: in vivo. A digest of the protocol:
as §1

The nature of data set [6]: AUC (0 to infinity) in ICR mouse at 10 mg/kg, iv measured for 24 hrs by LC-MS/MS analysis. The conditions noted are these: in vivo. Format: ADME, organism-based. A digest of the protocol:
as §2

Data set [7] can be described thus: AUC (0 to t) in ICR mouse at 10 mg/kg, iv measured for 24 hrs by LC-MS/MS analysis. In kind it is ADME, organism-based. The conditions noted are these: in vivo. Summed up:
as §2

Data set [8] in a line: Oral bioavailability in ICR mouse at 20 mg/kg measured for 24 hrs by LC-MS/MS analysis. Format: ADME, organism-based. As to conditions: in vivo. Summed up: as §1
Data set [9] is described as follows: AUC (0 to infinity) in ICR mouse at 20 mg/kg, po measured for 24 hrs by LC-MS/MS analysis. In kind it is ADME, organism-based. As to conditions: in vivo. A digest of the protocol: as §1
The next data set deals with SARS-CoV-2. As to the kind of experiment: Antiviral activity against SARS-CoV-2 WIV04 infected in African green monkey Vero E6 cells assessed as reduction in viral replication preincubated cells for 1 hr followed by viral infection for 24 hrs by real-time fluorescence quantitative PCR method. In kind it is functional, organism-based. As to conditions: Severe acute respiratory syndrome coronavirus 2, WIV04, Vero C1008.

Data set [10] is described as follows: Selectivity index, ratio of CC50 for African green monkey Vero E6 cells to EC50 for SARS-CoV-2 WIV04 infected in African green monkey Vero E6 cells. Format: toxicity. As to conditions: read-out: Ratio CC50/EC50.
Data set [11] has as its target Procathepsin L (Homo sapiens) (UniProt P07711). The data set is described as follows: Inhibition of cathepsin L (unknown origin) using Z-FR-AMC at 20 uM as substrate measured for 10 mins by fluorescence based assay relative to control.
Data set [12] addresses Chymotrypsinogen A (Bos taurus) (UniProt P00766). As to the kind of experiment: Inhibition of bovine pancreatic alpha-chymotrypsin using N-succinyl-AAPF-AMC as substrate at 20 uM preincubated for 10 mins followed by substrate addition measured for 10 mins by fluorescence based assay relative to control. The conditions noted are these: time 20.0 min. A digest of the protocol: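 Chymotrypsin (5 nM final) was preincubated 10 min with 20 μM compound in PBS, pH 7.4. The reaction was started with N-succinyl-AAPF-AMC (10 μM final). Fluorescence (ex 380/em 460 nm) was read every 1 min for 10 min.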

A further data set concerns Vero C1008. As to the kind of experiment: Cytotoxicity against African green monkey Vero E6 cells incubated for 48 hrs by Luminescent cell viability assay. Format: toxicity, cell-based. The conditions noted are these: chlorocebus sabaeus, vero c1008, 48 h. Summed up: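 Vero E6 cells were seeded at 2.5 × 10³/well and grown 48 h, then exposed to compound at 0.5–200 μM for a further 48 h (n = 3). Viability was read by a luminescent cell-viability reagent after 10 min. Values came from curve fitting.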

The source of these data is ChEMBL document CHEMBL5620366, “Design, synthesis and biological evaluation of peptidomimetic benzothiazolyl ketones as 3CLpro inhibitors against SARS-CoV-2” (Eur J Med Chem, 2023).

Sequence of Procathepsin L (Homo sapiens) (P07711 114-333 limits assumed): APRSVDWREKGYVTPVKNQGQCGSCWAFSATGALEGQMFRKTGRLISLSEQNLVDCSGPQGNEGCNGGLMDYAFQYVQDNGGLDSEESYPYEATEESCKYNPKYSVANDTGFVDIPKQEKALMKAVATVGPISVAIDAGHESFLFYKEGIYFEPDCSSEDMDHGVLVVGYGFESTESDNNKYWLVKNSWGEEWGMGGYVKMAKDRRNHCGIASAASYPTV

By IC50 is commonly meant the concentration that inhibits the measured activity by half. A word on the Cmax: it is the peak of the concentration-time curve. By AUC is commonly meant the area under the concentration-time curve, a measure of exposure. On to `CC(C)(C)[C@H](NC(=O)C(F)(F)F)C(=O)N1[C@@H]2CC[C@@H](C2)[C@H]1C(=O)N[C@@H](C[C@@H]1CCNC1=O)C(=O)c1nc2ccccc2s1`, for which the IC50 in data set [1] came out at 110 nM. The AUCt in data set [2] is 2155 ng·h/mL; in data set [7], 2281 ng·h/mL. The results for the t1/2 in data set [3] and in data set [4] were 54.6 min and 28.2 min, respectively. In data set [5], this molecule gave a Cmax of 1597 ng/mL. For the same molecule, the AUC in data set [6] came out at 2284 ng·h/mL; in data set [9], 2161 ng·h/mL. In addition, in data set [8], the F is listed as 47.25%.
Take `CC(C)(F)C(=O)N[C@H](C(=O)N1[C@@H]2CC[C@@H](C2)[C@H]1C(=O)N[C@@H](C[C@@H]1CCNC1=O)C(=O)c1nc2ccccc2s1)C(C)(C)C`: the IC50 in data set [1] stood at 1270 nM.
Regarding `CC(C)(C)OC(=O)N[C@H](C(=O)N1[C@@H]2CC[C@@H](C2)[C@H]1C(=O)N[C@@H](C[C@@H]1CCNC1=O)C(=O)c1nc2ccccc2s1)C(C)(C)C`, the IC50 in data set [1] was 5000 nM.
With `[2H]C([2H])([2H])C(=O)N[C@H](C(=O)N1[C@@H]2CC[C@@H](C2)[C@H]1C(=O)N[C@@H](C[C@@H]1CCNC1=O)C(=O)c1nc2ccccc2s1)C(C)(C)C`, the IC50 in [1] came to 527 nM.
The EC50 is the concentration needed to bring the measured effect to its halfway point. A word on the inhibition: it is the share of the control response that was lost under treatment. By CC50 is commonly meant the concentration at which the toxic effect on the cells reaches its halfway point. Consider `O=C1NCC[C@H]1C[C@H](NC(=O)[C@@H]1[C@H]2CC[C@H](C2)N1C(=O)[C@@H](NS(=O)(=O)C(F)(F)F)C12CC3CC(CC(C3)C1)C2)C(=O)c1nc2ccccc2s1`, for which the IC50 in data set [1] is 1650 nM. Further, the AUCt turned out to be 32473 ng·h/mL in data set [2] and 33780 ng·h/mL in data set [7]. In addition, the figures for the t1/2 in data set [3] and in [4] were 126 min and 82.8 min, respectively. For the same molecule, the Cmax in data set [5] came to 9327 ng/mL. Also, in the data set with SARS-CoV-2, the EC50 is 180 nM. The selectivity ratio in [10] came to 300. The AUC in data set [6] was 34308 ng·h/mL; in data set [9] it was 33207 ng·h/mL. The results for the inhibition in data set [11] and in data set [12] were 27% and 55.8%, respectively. The molecule further displayed a F in [8] of 48.1%. The molecule further came in with a CC50 with Vero C1008 of 54000 nM.
Regarding `COc1ccc(C[C@H](NS(=O)(=O)C(F)(F)F)C(=O)N2[C@@H]3CC[C@@H](C3)[C@H]2C(=O)N[C@@H](C[C@@H]2CCNC2=O)C(=O)c2nc3ccccc3s2)cc1`, the IC50 in [1] is 5340 nM.
Regarding `CC(C)(C)[C@H](NC(=O)C(F)(F)F)C(=O)N1C[C@H]2[C@@H]([C@H]1C(=O)N[C@H](C#N)C[C@@H]1CCNC1=O)C2(C)C` [NIRMATRELVIR], the AUCt in [2] turned out to be 1023 ng·h/mL; in data set [7], 2240 ng·h/mL. The t1/2 in [3] turned out to be 30.6 min; in data set [4] it was 25.2 min. Further, the Cmax in [5] was 1819 ng/mL. Also, the AUC in data set [6] worked out at 2241 ng·h/mL; in data set [9], 1029 ng·h/mL. In [8], the F stood at 22.85%. This molecule registered a CC50 in the data set with Vero C1008 greater than 500000 nM.
On to `O=C1NCC[C@H]1C[C@H](NC(=O)[C@@H]1[C@H]2CC[C@H](C2)N1C(=O)[C@H](CC1CCCCC1)NS(=O)(=O)C(F)(F)F)C(=O)c1nc2ccccc2s1`, for which the IC50 in data set [1] is 5140 nM.
`CN(C)S(=O)(=O)N[C@H](C(=O)N1[C@@H]2CC[C@@H](C2)[C@H]1C(=O)N[C@@H](C[C@@H]1CCNC1=O)C(=O)c1nc2ccccc2s1)C(C)(C)C`: the IC50 in data set [1] came to 584 nM.
`CC(C)(C)[C@H](NS(=O)(=O)C(F)(F)F)C(=O)N1[C@@H]2CC[C@@H](C2)[C@H]1C(=O)N[C@@H](C[C@@H]1CCNC1=O)C(=O)c1nc2ccccc2s1`: the IC50 in data set [1] was determined as 868 nM. Also, the AUCt in data set [2] was 5143 ng·h/mL; in data set [7] it was 3783 ng·h/mL. The values for the t1/2 in data set [3] and in data set [4] were 45.6 min and 44.4 min, respectively. The Cmax in data set [5] worked out at 3342 ng/mL. Further, the 50% effective concentration (EC50) in the data set on SARS-CoV-2 came to 320 nM. For the same molecule, in data set [10], the selectivity ratio turned out to be 429. Also, the AUC in data set [6] is 3857 ng·h/mL; in [9] it was 5153 ng·h/mL. This molecule displayed a F in data set [8] of 67.98%. In the data set on Vero C1008, the midpoint of cytotoxicity, the CC50, lay at 137000 nM.
With `CC(C)(C)OC[C@H](NS(=O)(=O)C(F)(F)F)C(=O)N1[C@@H]2CC[C@@H](C2)[C@H]1C(=O)N[C@@H](C[C@@H]1CCNC1=O)C(=O)c1nc2ccccc2s1`, the IC50 in [1] came to 2740 nM.
